A selection: hits, their analogues and other compounds. The true share with any hit is near 2.9%.
CHO-K1 Ca PAM = counter-screen for M1 PAMs: effect in parental CHO-K1 cells. ATP EC20, Fluo-8 calcium fluorescence; 0% at ATP EC20, 100% at ATP max. activation, % at 3 µM. 0.02% of 360,000 active;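 active = activation above the run cutoff, the mean activation of all test compounds plus 3 SD, cut at about 40% in these data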;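 note: peak over basal fluorescence ratio in a 140 s read after ATP addition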
OX1R antag-1 = human HCRTR1 antagonism | O43613 | CHO/OX1R cells, Fluo-8 calcium fluorescence, orexin A | inhibition, % at 5 µM | 0.43% of 330,000 active;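 active = inhibition above its plate's threshold, mean inhibition of all tested compounds on the plate plus 3 SD, cut at about 37% in these data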;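 note: 0% = orexin A challenge wells and 100% = SB-334867-A antagonist wells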
Target sequence (O43613 whole entry, looked up): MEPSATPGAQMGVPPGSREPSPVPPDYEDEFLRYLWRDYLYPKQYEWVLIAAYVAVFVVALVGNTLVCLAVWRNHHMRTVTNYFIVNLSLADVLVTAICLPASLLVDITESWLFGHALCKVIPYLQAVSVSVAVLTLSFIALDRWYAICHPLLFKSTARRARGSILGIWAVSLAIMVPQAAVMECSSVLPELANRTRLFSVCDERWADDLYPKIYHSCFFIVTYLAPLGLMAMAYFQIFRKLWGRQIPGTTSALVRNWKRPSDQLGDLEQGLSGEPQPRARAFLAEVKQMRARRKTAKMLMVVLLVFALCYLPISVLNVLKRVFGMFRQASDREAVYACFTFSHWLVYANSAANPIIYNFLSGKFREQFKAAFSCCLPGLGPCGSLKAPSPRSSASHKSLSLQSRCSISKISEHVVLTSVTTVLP
M1 ag parental = M1 agonist counterscreen hit in parental CHO-K1 cells; Fluo-8 calcium fluorescence; scaled to maximal ATP response, vehicle zero; 0.48% of 360,000 active; AID 602248; activation, % at 3 µM; in the data active = activation above about 15%;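 note: untransfected CHO-K1 host cells lacking M1 receptor as counterscreen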
CHO-K1 Ca antag = counter-screen for M1 antagonists: effect in parental CHO-K1 cells; 0.6% of 360,000 active; ATP-induced calcium, Fluo-8 fluorescence; inhibition, % at 3 µM;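 active = inhibition above a per-plate cutoff, the plate's mean sample inhibition plus 3 SD, cut at about 24% in these data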;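 note: 0% = DMSO plus EC80 ATP and 100% = DMSO alone without ATP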
OX1R antag-2 = antagonists of human orexin 1 receptor (OX1R); O43613; OX1R-expressing cells, FRET antagonist read-out; inhibition, % at 6.6 µM; 1.8% of 330,000 active; AID 485270; in the data active = inhibition mostly above about 38%, no sharp cut-off; inactive = mostly below about 40%;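 note: 0% = agonist challenge alone and 100% = reference antagonist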
CHO parental Ca = counter-screen for OX1R antagonists: effect in parental CHO cells | parental CHO-K1, ATP-induced calcium, Fluo-8 fluorescence | inhibition, % at 5.6 µM | 0.63% of 330,000 active;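 active = inhibition above that plate's mean sample inhibition plus 3 SD, cut at about 26% in these data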;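 note: 0% = ATP-challenged DMSO wells and 100% = DMSO wells without ATP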
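Material – parental CHO cells · Reagent – ATP stimulus · Compound – single nominal dose of 5.6 µM per compound · Detection – Fluo-8 fluorescence · Read-out basis – percent inhibition of calcium signal · Controls – ATP-challenged DMSO wells low, unchallenged DMSO wells high · Repeats – no replicates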
OX1R HTRF conf = OX1R (human) antagonism, HTRF confirmed; 49% of 1,800 active; AID 492964; OX1R-expressing cells, HTRF antagonist assay; shares compounds with OX1R antag-2; inhibition, % at 6.6 µM; in the data active = inhibition above about 55%;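 note: CHO cells expressing OX1R stimulated with orexin A at about EC80; 0% = agonist challenge alone and 100% = reference antagonist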
CHO-K1 HTRF cnt = counter-screen for OX1R antagonists: effect in parental CHO-K1 cells; inhibition, % at 6.6 µM; shares compounds with OX1R antag-2; 48% of 1,800 active; HTRF counterscreen; in the data active = inhibition above about 17%;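 note: 0% = agonist challenge with vehicle and 100% = vehicle alone without agonist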
The depositor's hits bear a star; x = no result shown; + = active, no number.

SMILES | CHO-K1 Ca PAM | OX1R antag-1 | M1 ag parental | CHO-K1 Ca antag | OX1R antag-2 | CHO parental Ca | OX1R HTRF conf | CHO-K1 HTRF cnt
CCOC(=O)C1(CC)NC(c2cccc(F)c2)C2C(=O)N(CC)C(=O)C21 (stereo not drawn) | 11 | -6 | -1 | -4 | 89* | -3 | 11 | -2
[O-][n+]1onc2c3ccnnc3ccc21 | 6 | 1 | 0 | -5 | 150* | -9 | 50 | 83*
COc1ccc(-c2cc(=O)c3ccccc3s2)cc1 | 14 | -12 | 3 | -17 | 83* | -20 | 85* | 4
CCn1c(=N)c(C(=O)NC)cc2c(=O)n3cccc(C)c3nc21 | 7 | x | 0 | 0 | x | x | x | x
O=C1c2c([N+](=O)[O-])cc([N+](=O)[O-])cc2S(=O)N1Cc1ccccc1 (stereo not drawn) | 5 | -22 | 0 | 4 | 105* | -7 | 40 | 86*
O=C(NC1CC1)c1ccc(-c2nc3ccccc3s2)s1 | 1 | 21 | 1 | -8 | 113* | -15 | 84* | 12
CC(=O)Nc1ccc2c3c(cccc13)C(=O)N(c1ccccc1)C2=O | 8 | -13 | 0 | -10 | 110* | 1 | 41 | 63*
COc1ccccc1NC(=O)c1nn(-c2cccc(C(F)(F)F)c2)ccc1=O | 11 | 12 | 1 | -2 | 82* | -6 | 66* | 5
CCN(c1ccccc1)S(=O)(=O)c1ccc(C(=O)NCCCN2CCOCC2)cc1 | -18 | -13 | 0 | -1 | 6 | -15 | x | x
O=C(CCl)N(Cc1cc(=O)[nH]c2ccccc12)c1ccccc1 | 10 | -4 | 1 | -16 | -4 | -2 | x | x
COc1ccc(NC(=O)c2nc(C)n(-c3ccc([N+](=O)[O-])cc3)n2)cc1 | 21 | -11 | 1 | 0 | 107* | -11 | 25 | 33*
O=[N+]([O-])c1c(NCCO)cc(N2CCC3(CC2)OCCO3)c2nonc12 | -7 | 4 | 0 | 8 | 170* | 0 | 46 | 82*
CCOc1ccc(NC(=O)CN(C)C(=O)c2cc3c(s2)CCC3)cc1OCC | 22 | x | 0 | -11 | x | x | x | x
COc1ccccc1C(=O)NCCC(=O)NC1CCCCCC1 | 16 | -8 | 0 | -16 | 9 | -7 | x | x
C=C(C)[C@@H]1C2=CC(C(=O)OC)=C(C[C@H](C(=C)C)[C@H]3O[C@H]3C3=C[C@H]1OC3=O)O2 | 9 | x | 2 | -1 | x | x | x | x
Cc1cc(C)cc(NC(=O)COC(=O)CCn2c(C)csc2=O)c1 | 6 | -26 | 0 | -8 | -2 | -16 | x | x
CN(C)c1ncnc2c1ncn2[C@H]1CN(Cc2cccs2)C[C@@H](CO)O1 | 31 | x | 1 | -13 | x | x | x | x
Cc1ccc2nc3c(cc(C(=O)NCCc4ccccc4)c(=N)n3CCN3CCOCC3)c(=O)n2c1 | 8 | -9 | 2 | -3 | 97* | -20 | 64* | 69*
CN(C)c1cccc(C(=O)OCC(=O)Nc2ccccc2-c2ccccc2)c1 | 6 | -4 | 2 | 5 | 33 | -8 | x | x
CCN1CCN(CCCNC(=O)c2ccc(/C=C3/Sc4ccccc4N(Cc4ccccc4F)C3=O)cc2)CC1 | 18 | -23 | 7 | -13 | 15 | -16 | x | x
Cc1cnc(C(=O)N2CCN(S(=O)(=O)c3ccc(F)c(F)c3F)CC2)cn1 | 13 | -6 | 1 | -9 | 7 | -7 | x | x
COc1cccc(Nc2ncnc3c2cnn3-c2cccc(C)c2)c1 | 12 | 8 | 0 | -1 | 92* | -10 | 46 | 0
CC1=CC(=NOC(=O)c2cccc([N+](=O)[O-])c2)C=C(C)C1=O | 24 | -1 | 4 | -15 | 118* | 0 | 23 | 18*
CC(OC(=O)Nc1ccccc1)C(=O)OC1CCCCC1 (stereo not drawn) | 17 | x | 0 | -12 | x | x | x | x
Cc1cnc2cc([N+](=O)[O-])ccc2n1 | 12 | 2 | 4 | 3 | 101* | -10 | 66* | 84*
SMILES | CHO-K1 Ca PAM | OX1R antag-1 | M1 ag parental | CHO-K1 Ca antag | OX1R antag-2 | CHO parental Ca | OX1R HTRF conf | CHO-K1 HTRF cnt
CN(CC(=O)Nc1c(Cl)cccc1Cl)C(=O)c1ccccc1-c1nc2ccccc2s1 | -13 | -45 | 2 | -10 | 38 | -33 | x | x
COC(=O)c1sccc1NC(=O)c1ccc(C)cc1 | 10 | -32 | 0 | -14 | 23 | -14 | x | x
C[C@@H]1CN([C@H](C)CO)C(=O)c2cccc(NS(=O)(=O)c3ccccc3)c2O[C@H]1CN(C)C | 3 | -5 | 0 | -4 | 12 | -19 | x | x
O=C(NC1(C(=O)NC2CCCCC2)CCCCC1)c1ccccn1 | -6 | -17 | 0 | 17 | 13 | -10 | x | x
COc1ccc(C(=O)Nc2nc(CC(=O)NCc3c(F)cccc3F)cs2)cc1 | 11 | x | 8 | 1 | x | x | x | x
CCCCCn1c2c(c(=N)c3ccccc31)CCC2 | 14 | -10 | 1 | -6 | 11 | 5 | x | x
COc1ccc(-n2nc(C(=O)N3CCCCC3)c(C)c(C#N)c2=O)cc1 | 12 | -12 | 0 | -10 | 113* | -9 | 77* | 50*
CCOC(=O)c1cc2[nH]c3ccccc3c2[n+](-c2ccc([N+](=O)[O-])cc2)c1C | 20 | -8 | 0 | -7 | 114* | -9 | 53 | 75*
CCOc1ccc(NS(=O)(=O)c2cc(C(=O)N3CC(C)OC(C)C3)ccc2C)cc1 (stereo not drawn) | 10 | -31 | 0 | -8 | 16 | -28 | x | x
CCC(=O)N1CCC1(C)C(=O)NCc1ccc(SC)cc1 (stereo not drawn) | 0 | x | 4 | 12 | x | x | x | x
Cc1ccc2cc3cc(C(=O)NCCCN4CCCCCC4)oc3nc2c1 | -5 | -24 | 0 | 8 | 82* | -27 | 42 | 36*
O=C(Nc1ccccc1)c1cccc(NC(=O)c2ccco2)c1 | 26 | 8 | 10 | -5 | 16 | 1 | x | x
COc1ccc(OC)c(N=c2oc3cc(O)ccc3cc2C(N)=O)c1 | -8 | -8 | 0 | 8 | 35 | -4 | x | x
O=C(N/N=C/c1ccccc1[N+](=O)[O-])C(=O)N1CCCC1 | 19 | -15 | 1 | -20 | 92* | 1 | 22 | 26*
O=C(NCc1ccc(F)cc1)C1CCCN1S(=O)(=O)c1ccccc1C(F)(F)F (stereo not drawn) | 13 | 6 | 1 | -15 | 22 | -11 | x | x
Cc1cc(O)ccc1NC(=O)CCN1C(=O)c2ccc([N+](=O)[O-])cc2C1=O | 12 | 6 | 1 | -5 | 151* | 6 | 69* | 74*
O=C(CNC(=O)c1cccc(-n2cnnn2)c1)Nc1ccc(F)c(F)c1 | -1 | -6 | 0 | -10 | 0 | 5 | x | x
